Experimental data from different studies.
Target: Serine/threonine-protein kinase N2 (PKN2, Homo sapiens, UniProt Q16513)

SMILES	assay	system	conditions	measurement	result
COc1cc(Cl)c(C(=O)N[C@@H](CN[C@H]2CC[C@@H](N)CC2)Cc2ccc(C#N)cc2)cc1-c1ccc(CN[C@H](C)c2ccc(C)cc2)o1	enzyme activity, inhibitor		1 µM	remaining activity	102%
CO[C@H]1CC[C@H](CNc2ccc(S(=O)(=O)NC(=O)c3ccc(N4CCN(CC5=C(c6ccc(Cl)cc6)CC(C)(C)CC5)CC4)cc3Oc3cnc4[nH]ccc4c3)cc2[N+](=O)[O-])CC1	cell-free assay, competition with immobilised ligand		1 µM	remaining binding	97%
CC(C)(O)[C@H]1CC[C@H](Nc2ccc3ncc(-c4cccc(C(F)(F)F)c4)n3n2)CC1	enzyme activity, inhibitor		1 µM	remaining activity	95.9%
O=C1NC(=O)c2cc(Nc3ccc(F)cc3)c(Nc3ccc(F)cc3)cc21	cell-free assay		0.5 µM	remaining signal	102%
Cc1ccc(C(=O)Nc2ccc(CN3CCN(C)CC3)c(C(F)(F)F)c2)cc1C#Cc1cnc2cccnn12	enzyme activity, inhibitor		23.5 nM	remaining activity	99%
Cn1c2c(Cl)c(Cl)ccc2c2cc[nH]c(=O)c21	thermal stability, DSF		10 µM	ΔTm	1.3 °C
CCCS(=O)(=O)Nc1ccc(F)c(C(=O)c2c[nH]c3ncc(-c4ccc(Cl)cc4)cc23)c1F	enzyme activity, inhibitor		1 µM	inhibition	< 10%
CCCOc1ccc([C@H]2[C@H](C(=O)O)[C@@H](c3ccc4c(c3)OCO4)CN2CC(=O)Nc2c(CC)cccc2CC)cc1	cell-free assay, competition with immobilised ligand		1 µM	remaining binding	100%
COc1cc(-c2cc(-c3ccc(N4CCNCC4)cc3)cnc2C)cc(OC)c1OC	enzyme activity, inhibitor		0.1 µM	inhibition	4%
Cc1sc(C(=O)NC2COC2)cc1-n1cc(NC(=O)Nc2c(F)cccc2Cl)cn1	enzyme activity, inhibitor		10 µM	remaining activity	87.1%
CCN(CC)CCNC(=O)c1c(C)[nH]c(/C=C2\C(=O)Nc3ccc(F)cc32)c1C	enzyme activity, inhibitor		0.3 µM	inhibition	24%
CCCOc1ccc(OC)c(F)c1C(=O)c1ccc(C(=O)N[C@@H]2CNC[C@H]2NC(=O)c2ccc3[nH]ncc3c2)cc1	enzyme activity, inhibitor		0.1 µM	remaining activity	53%
Cn1c2c(c3ccc(Cl)c(Cl)c31)C(C#N)C(C)(C)NC2=O (centres unmarked)	thermal stability, DSF		10 µM	ΔTm	1.3 °C
Nc1nc(NC2CCCCC2)sc1C(=O)c1ccccc1	enzyme activity, inhibitor		10 µM	remaining activity	98%
O=C(Nc1cnn(-c2csc(C(=O)NC3COC3)c2)c1)Nc1ccccc1Cl	enzyme activity, inhibitor		5 µM	remaining activity	112%
CN(C)c1ncnc(-c2ccc3nc(Nc4cc(CN5CCN(C(=O)CC(F)(F)F)CC5)ccn4)[nH]c3c2)c1Cl	cell-free assay, competition with immobilised ligand		1 µM	remaining binding	85%
COc1cccc2c(NCc3ccccc3)nc(-n3c(N)nc4ccccc43)nc12	target engagement in cells, inhibitor, chemoproteomics		20 mM	inhibition	-3.6%
COc1cc(Nc2cnc(C#N)c(O[C@H](C)CN(C)C)n2)ncc1-c1cnn(C)c1	enzyme activity, inhibitor, radiometric		1 µM	remaining activity	87%

SMILES	assay	system	conditions	measurement	result
CCC(=O)N[C@H]1CC[C@@H](C(=O)N(C)c2ccc(-c3nc4ccccc4o3)cc2)C1	cell-free assay, competition with immobilised ligand		1 µM	remaining binding	100%
CCN1CCN(Cc2ccc(NC(=O)c3ccc(C)c(Oc4ccnc5[nH]ccc45)c3)cc2C(F)(F)F)CC1	target engagement in cells, inhibitor, chemoproteomics	Huh-7	10 µM	inhibition	-10.5%
CCS(=O)(=O)c1cc2cc(C[C@@](O)(CC(C)(C)c3ccc(F)cc3C(N)=O)C(F)(F)F)[nH]c2cn1	cell-free assay, competition with immobilised ligand		1 µM	remaining binding	85%
O=C1Nc2ccc(Cl)cc2C1=Cc1cc(Cl)c(O)c(Cl)c1	cell-free assay		0.5 µM	remaining signal	114%
Oc1cccc(-c2nc(N3CCOCC3)c3oc4ncccc4c3n2)c1	enzyme activity, inhibitor		10 µM	remaining activity	71%
CNCc1ccc(-c2cc(-c3nc(-c4ccc(S(=O)(=O)C(C)C)cc4)cnc3N)on2)cc1	enzyme activity, inhibitor		0.4 µM	inhibition	59%
CC(C)(C)c1nc2c(s1)c1nc(N)ncc1c1ccc(NS(=O)(=O)c3c(F)cccc3F)c(F)c12	enzyme activity, inhibitor, radiometric		1 µM	remaining activity	91%
c1cnn2ncc(-c3ccnc(N4CCC45COC5)n3)c2c1	binding		1 µM	remaining binding	89%
CC(C)CC(=O)N1CCc2nc(-c3ccc(Br)cc3)nc(N(C)Cc3ccccc3)c2C1	cell-free assay, competition with immobilised ligand		0.1 µM	remaining binding	80%
CNC(=O)c1cc(Oc2ccc(NC(=O)Nc3ccc(Cl)c(C(F)(F)F)c3)cc2)ccn1	enzyme activity, inhibitor		0.3 µM	inhibition	10%
CC1=C(C#N)[C@@H](c2ccc3[nH]nc(C)c3c2)C(C#N)=C(c2ccc(Cl)cc2)N1	cell-free assay, competition with immobilised ligand		1 µM	remaining binding	74.6%
c1ccc(CNc2nc(N3CCOc4ccccc43)nc3c2CCCC3)cc1	target engagement in cells, inhibitor, chemoproteomics		20 mM	inhibition	9.1%
Cc1nc(Cc2cccc(C(F)(F)F)c2)sc1-c1ccc(C(N)=O)nc1	cell-free assay, competition with immobilised ligand		1 µM	remaining binding	91%
CCN(CC)c1ccc(C2=NNC(=O)CC2C)cc1[N+](=O)[O-] (centres unmarked)	enzyme activity, inhibitor		10 µM	remaining activity	94%
Cc1ccc(Nc2nccc(N(C)c3ccc4c(C)n(C)nc4c3)n2)cc1S(N)(=O)=O	enzyme activity, inhibitor		10 µM	inhibition	34%
Nc1ncnc2occ(-c3ccc(NC(=O)Nc4cc(C(F)(F)F)ccc4F)cc3)c12	cell-free assay, inhibitor		20 µM	remaining signal	58%
CC(C)(C)C(=O)c1sc(NC2CCCCC2)nc1N	enzyme activity, inhibitor		10 µM	remaining activity	95%
